In ChEMBL document CHEMBL3351294, “Discovery of a selective, substrate-competitive inhibitor of the lysine methyltransferase SETD8” (J Med Chem, 2014):
One block for each molecule: values may come before it.

Experiments:
[1] = target: Histone-lysine N-methyltransferase KMT5B (Homo sapiens, UniProt Q4FZB7); experiment: Inhibition of SUV420H1 (unknown origin) assessed as incorporation of tritium-labeled methyl group to lysine or arginine residues of peptide substrate by radioactive assay
In short: (§1)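 Enzymes (PRMT5 as PRMT5-MEP50 complex, MLL1 as MLL1 complex) in 20 μL reactions with 3H-SAM and substrates near each enzyme's Km; compound at 100 nM to 100 μM. Stopped with 7.5 M guanidine HCl, diluted in 20 mM Tris pH 8.0, incubated 1 h on streptavidin FlashPlate, read as CPM. No-compound CPM was 100% activity; no-enzyme CPM was 0% background.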

[2] = target: Histone-lysine N-methyltransferase KMT5C (Homo sapiens, UniProt Q86Y97); experiment: Inhibition of SUV420H2 (unknown origin) assessed as incorporation of tritium-labeled methyl group to lysine or arginine residues of peptide substrate by radioactive assay; in short: as §1
[3] = target: Protein arginine N-methyltransferase 3 (Homo sapiens, UniProt O60678); experiment: Inhibition of PRMT3 (unknown origin) assessed as incorporation of tritium-labeled methyl group to lysine or arginine residues of peptide substrate by radioactive assay; in short: as §1
Sequence of Protein arginine N-methyltransferase 3 (O60678 whole entry): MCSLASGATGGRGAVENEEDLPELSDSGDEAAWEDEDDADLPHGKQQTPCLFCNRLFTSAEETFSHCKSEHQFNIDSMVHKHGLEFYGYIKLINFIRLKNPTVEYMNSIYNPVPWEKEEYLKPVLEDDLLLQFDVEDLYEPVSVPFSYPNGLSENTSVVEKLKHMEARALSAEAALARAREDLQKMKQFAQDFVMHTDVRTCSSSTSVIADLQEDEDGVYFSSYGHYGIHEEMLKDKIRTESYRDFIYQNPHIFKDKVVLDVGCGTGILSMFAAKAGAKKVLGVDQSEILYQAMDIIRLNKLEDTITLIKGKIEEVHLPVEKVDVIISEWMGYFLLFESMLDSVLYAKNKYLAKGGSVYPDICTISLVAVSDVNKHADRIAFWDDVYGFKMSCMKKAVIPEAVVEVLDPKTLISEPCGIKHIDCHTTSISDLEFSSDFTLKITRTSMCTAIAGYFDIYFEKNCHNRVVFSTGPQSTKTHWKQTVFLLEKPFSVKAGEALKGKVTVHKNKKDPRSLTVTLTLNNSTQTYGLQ

[4] = target: N-lysine methyltransferase SMYD2 (Homo sapiens, UniProt Q9NRG4); experiment: Inhibition of SMYD2 (unknown origin) assessed as incorporation of tritium-labeled methyl group to lysine or arginine residues of peptide substrate by radioactive assay; in short: as §1
Sequence of N-lysine methyltransferase SMYD2 (Q9NRG4 whole entry): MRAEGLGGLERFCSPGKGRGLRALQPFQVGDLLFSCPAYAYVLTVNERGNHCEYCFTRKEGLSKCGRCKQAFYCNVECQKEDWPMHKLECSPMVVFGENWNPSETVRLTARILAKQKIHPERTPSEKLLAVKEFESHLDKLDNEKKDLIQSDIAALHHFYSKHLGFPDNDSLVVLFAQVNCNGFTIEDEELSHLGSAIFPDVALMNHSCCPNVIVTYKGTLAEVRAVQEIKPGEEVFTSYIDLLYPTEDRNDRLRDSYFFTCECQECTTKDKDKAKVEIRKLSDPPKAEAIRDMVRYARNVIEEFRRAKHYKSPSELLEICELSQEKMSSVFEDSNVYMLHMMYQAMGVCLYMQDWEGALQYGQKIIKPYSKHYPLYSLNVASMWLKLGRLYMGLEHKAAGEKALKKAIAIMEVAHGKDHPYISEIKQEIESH

[5] = target: Histone-lysine N-methyltransferase, H3 lysine-79 specific (Homo sapiens, UniProt Q8TEK3); experiment: Inhibition of DOT1L (unknown origin) by filter-based assay
In short: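 Filter-format tritium assay: 20 μL reaction with 3H-SAM and substrates near Km, compound at 100 nM to 100 μM, incubated 1 h at room temperature. Precipitated with 10% TCA on filter plates, washed twice with 10% TCA and once with ethanol, scintillant added, CPM counted. No-compound CPM was 100% activity; no-enzyme CPM was 0%.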

[6] = target: Histone-lysine N-methyltransferase 2A (Homo sapiens, UniProt Q03164); experiment: Inhibition of MLL1 (unknown origin) assessed as incorporation of tritium-labeled methyl group to lysine or arginine residues of peptide substrate by radioactive assay; in short: as §1
[7] = target: T1, Histone-lysine N-methyltransferase EHMT2 (Homo sapiens, UniProt Q96KQ7); experiment: Inhibition of G9a (unknown origin) assessed as incorporation of tritium-labeled methyl group to lysine or arginine residues of peptide substrate by radioactive assay; in short: as §1
T1 sequence (Q96KQ7 whole entry): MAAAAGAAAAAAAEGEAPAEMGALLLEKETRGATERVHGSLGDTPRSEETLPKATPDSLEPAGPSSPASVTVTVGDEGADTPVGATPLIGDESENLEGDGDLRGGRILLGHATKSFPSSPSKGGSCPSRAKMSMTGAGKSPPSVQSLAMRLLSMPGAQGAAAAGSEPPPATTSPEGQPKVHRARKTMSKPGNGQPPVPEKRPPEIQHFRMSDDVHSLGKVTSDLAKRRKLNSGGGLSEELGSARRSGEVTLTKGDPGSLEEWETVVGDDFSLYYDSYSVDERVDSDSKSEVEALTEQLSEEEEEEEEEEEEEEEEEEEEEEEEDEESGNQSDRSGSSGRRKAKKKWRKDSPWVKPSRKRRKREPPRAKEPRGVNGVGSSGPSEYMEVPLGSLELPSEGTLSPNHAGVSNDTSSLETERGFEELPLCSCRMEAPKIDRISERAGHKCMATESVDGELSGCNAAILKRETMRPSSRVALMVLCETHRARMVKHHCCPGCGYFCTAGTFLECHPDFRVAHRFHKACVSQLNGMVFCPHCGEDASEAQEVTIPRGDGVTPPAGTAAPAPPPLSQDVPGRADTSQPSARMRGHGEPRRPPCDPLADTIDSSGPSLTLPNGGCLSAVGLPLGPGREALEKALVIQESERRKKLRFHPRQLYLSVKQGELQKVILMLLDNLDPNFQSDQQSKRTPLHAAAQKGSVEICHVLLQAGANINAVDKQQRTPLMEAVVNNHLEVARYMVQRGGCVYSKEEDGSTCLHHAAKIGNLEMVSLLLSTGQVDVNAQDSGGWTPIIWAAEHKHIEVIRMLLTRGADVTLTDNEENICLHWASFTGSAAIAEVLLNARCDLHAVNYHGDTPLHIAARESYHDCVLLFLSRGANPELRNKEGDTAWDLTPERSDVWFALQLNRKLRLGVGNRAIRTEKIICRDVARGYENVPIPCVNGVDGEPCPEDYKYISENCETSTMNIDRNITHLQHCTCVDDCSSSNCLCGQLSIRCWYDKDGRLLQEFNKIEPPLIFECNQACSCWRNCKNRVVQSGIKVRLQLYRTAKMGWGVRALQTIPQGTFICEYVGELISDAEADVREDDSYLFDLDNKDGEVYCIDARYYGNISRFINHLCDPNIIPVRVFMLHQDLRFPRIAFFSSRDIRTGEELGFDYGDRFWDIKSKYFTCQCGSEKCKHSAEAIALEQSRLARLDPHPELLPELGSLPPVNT

[8] = target: Protein arginine N-methyltransferase 1 (Homo sapiens, UniProt Q99873); experiment: Inhibition of PRMT1 (unknown origin) assessed as incorporation of tritium-labeled methyl group to lysine or arginine residues of peptide substrate by radioactive assay; in short: as §1
Sequence of Protein arginine N-methyltransferase 1 (Q99873 whole entry): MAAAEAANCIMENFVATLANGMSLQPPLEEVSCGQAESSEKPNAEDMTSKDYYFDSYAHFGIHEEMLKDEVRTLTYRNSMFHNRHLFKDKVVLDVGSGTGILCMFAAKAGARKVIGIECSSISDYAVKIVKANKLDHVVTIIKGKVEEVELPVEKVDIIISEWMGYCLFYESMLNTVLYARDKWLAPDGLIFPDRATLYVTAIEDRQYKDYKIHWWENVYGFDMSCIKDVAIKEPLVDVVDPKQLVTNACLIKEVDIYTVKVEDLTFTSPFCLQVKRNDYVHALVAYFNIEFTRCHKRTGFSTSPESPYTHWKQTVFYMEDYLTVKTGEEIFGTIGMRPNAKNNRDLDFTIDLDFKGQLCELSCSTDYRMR

[9] = target: Histone-lysine N-methyltransferase SETDB1 (Homo sapiens, UniProt Q15047); experiment: Inhibition of SETDB1 (unknown origin) assessed as incorporation of tritium-labeled methyl group to lysine or arginine residues of peptide substrate by radioactive assay; in short: as §1
[10] = target: T2, Histone-lysine N-methyltransferase SETD7 (Homo sapiens, UniProt Q8WTS6); experiment: Inhibition of SETD7 (unknown origin) assessed as incorporation of tritium-labeled methyl group to lysine or arginine residues of peptide substrate by radioactive assay; in short: as §1
T2 sequence (Q8WTS6 whole entry): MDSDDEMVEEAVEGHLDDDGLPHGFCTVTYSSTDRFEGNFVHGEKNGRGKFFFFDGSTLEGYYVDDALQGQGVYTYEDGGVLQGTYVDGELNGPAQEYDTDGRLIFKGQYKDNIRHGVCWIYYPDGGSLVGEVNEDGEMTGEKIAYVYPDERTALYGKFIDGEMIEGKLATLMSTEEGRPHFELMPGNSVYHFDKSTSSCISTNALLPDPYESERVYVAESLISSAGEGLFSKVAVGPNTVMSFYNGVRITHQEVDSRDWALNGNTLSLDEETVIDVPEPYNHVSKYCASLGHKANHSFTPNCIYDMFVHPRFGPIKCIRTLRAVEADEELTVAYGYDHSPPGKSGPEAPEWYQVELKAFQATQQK

[11] = target: DNA (cytosine-5)-methyltransferase 1 (Homo sapiens, UniProt P26358); experiment: Inhibition of DNMT1 (unknown origin) assessed as using dsDNA substrate by radioactive assay
Sequence of DNA (cytosine-5)-methyltransferase 1 (P26358 whole entry): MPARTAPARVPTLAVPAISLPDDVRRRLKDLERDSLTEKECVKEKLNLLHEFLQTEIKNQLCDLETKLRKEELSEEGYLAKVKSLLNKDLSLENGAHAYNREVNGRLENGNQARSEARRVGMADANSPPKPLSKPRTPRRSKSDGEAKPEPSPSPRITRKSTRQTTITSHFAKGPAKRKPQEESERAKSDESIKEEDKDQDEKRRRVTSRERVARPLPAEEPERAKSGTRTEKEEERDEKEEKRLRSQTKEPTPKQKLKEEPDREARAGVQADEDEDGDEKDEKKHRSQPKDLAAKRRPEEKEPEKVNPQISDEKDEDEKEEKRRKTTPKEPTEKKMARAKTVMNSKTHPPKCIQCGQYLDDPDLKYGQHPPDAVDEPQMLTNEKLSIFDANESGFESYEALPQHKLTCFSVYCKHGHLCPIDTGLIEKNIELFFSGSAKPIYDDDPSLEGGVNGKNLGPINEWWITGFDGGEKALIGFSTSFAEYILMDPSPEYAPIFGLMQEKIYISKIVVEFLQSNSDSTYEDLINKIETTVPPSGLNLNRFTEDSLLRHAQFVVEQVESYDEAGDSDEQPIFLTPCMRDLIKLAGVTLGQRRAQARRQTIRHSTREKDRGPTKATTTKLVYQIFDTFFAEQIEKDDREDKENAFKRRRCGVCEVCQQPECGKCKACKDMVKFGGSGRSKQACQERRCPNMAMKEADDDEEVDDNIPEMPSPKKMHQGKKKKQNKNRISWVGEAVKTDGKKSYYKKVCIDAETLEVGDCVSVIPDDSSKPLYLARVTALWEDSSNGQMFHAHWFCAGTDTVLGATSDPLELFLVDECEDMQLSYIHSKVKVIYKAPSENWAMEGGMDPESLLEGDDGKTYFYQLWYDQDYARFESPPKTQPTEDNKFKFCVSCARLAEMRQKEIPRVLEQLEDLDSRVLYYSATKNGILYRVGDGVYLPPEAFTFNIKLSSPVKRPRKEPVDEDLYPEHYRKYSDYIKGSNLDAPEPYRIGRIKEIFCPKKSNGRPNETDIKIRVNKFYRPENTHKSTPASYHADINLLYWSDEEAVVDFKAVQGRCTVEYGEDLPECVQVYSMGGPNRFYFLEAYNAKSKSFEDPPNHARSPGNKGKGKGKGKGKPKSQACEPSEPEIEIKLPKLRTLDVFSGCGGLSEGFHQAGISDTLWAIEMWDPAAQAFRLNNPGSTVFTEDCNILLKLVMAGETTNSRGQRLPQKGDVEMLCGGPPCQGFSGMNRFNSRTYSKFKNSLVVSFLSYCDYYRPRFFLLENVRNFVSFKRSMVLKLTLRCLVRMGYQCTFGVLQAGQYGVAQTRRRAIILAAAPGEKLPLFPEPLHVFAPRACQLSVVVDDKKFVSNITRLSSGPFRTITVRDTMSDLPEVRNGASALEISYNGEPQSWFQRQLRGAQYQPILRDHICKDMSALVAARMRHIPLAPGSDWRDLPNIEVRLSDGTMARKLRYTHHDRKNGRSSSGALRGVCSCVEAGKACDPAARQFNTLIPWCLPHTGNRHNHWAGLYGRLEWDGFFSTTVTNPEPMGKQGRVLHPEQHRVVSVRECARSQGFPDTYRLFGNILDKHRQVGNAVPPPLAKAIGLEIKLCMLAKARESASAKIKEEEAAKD

[12] = target: Histone-lysine N-methyltransferase SUV39H2 (Homo sapiens, UniProt Q9H5I1); experiment: Inhibition of SUV39H2 (unknown origin) assessed as incorporation of tritium-labeled methyl group to lysine or arginine residues of peptide substrate by radioactive assay; in short: as §1
Sequence of Histone-lysine N-methyltransferase SUV39H2 (Q9H5I1 whole entry): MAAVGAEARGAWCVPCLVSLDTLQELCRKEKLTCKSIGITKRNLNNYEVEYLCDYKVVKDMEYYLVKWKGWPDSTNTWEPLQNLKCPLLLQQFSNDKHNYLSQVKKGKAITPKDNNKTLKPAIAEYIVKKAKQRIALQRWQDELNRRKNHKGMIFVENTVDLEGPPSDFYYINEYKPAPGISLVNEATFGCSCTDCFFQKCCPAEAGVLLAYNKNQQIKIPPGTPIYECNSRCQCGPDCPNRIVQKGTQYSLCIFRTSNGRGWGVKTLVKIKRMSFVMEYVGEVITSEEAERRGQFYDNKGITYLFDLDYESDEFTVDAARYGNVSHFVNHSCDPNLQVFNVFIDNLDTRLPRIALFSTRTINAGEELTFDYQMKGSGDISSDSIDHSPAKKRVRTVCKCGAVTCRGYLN

[13] = target: Protein arginine N-methyltransferase 5 (Homo sapiens, UniProt O14744); experiment: Inhibition of PRMT5 (unknown origin) assessed as incorporation of tritium-labeled methyl group to lysine or arginine residues of peptide substrate by radioactive assay; in short: as §1
Sequence of Protein arginine N-methyltransferase 5 (O14744 whole entry): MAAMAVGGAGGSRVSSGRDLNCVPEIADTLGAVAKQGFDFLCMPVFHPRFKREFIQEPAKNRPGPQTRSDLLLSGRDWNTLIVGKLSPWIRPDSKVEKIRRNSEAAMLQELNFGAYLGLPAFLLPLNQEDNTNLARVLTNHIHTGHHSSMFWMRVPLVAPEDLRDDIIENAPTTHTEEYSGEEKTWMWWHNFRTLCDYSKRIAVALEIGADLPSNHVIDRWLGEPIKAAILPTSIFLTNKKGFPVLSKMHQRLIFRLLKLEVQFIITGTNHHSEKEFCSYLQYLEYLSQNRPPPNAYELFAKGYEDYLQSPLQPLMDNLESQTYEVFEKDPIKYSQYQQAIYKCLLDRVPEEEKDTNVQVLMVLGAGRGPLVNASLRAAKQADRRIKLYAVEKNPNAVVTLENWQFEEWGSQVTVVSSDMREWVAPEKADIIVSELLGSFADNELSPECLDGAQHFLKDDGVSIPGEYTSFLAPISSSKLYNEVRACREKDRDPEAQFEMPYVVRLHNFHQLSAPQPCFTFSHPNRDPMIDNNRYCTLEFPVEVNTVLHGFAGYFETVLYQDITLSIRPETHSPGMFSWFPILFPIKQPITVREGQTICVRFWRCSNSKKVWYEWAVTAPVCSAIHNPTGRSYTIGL

[14] = target: T3, Histone-lysine N-methyltransferase EHMT1 (Homo sapiens, UniProt Q9H9B1); experiment: Inhibition of GLP (unknown origin) assessed as incorporation of tritium-labeled methyl group to lysine or arginine residues of peptide substrate by radioactive assay; in short: as §1
T3 sequence (Q9H9B1 whole entry): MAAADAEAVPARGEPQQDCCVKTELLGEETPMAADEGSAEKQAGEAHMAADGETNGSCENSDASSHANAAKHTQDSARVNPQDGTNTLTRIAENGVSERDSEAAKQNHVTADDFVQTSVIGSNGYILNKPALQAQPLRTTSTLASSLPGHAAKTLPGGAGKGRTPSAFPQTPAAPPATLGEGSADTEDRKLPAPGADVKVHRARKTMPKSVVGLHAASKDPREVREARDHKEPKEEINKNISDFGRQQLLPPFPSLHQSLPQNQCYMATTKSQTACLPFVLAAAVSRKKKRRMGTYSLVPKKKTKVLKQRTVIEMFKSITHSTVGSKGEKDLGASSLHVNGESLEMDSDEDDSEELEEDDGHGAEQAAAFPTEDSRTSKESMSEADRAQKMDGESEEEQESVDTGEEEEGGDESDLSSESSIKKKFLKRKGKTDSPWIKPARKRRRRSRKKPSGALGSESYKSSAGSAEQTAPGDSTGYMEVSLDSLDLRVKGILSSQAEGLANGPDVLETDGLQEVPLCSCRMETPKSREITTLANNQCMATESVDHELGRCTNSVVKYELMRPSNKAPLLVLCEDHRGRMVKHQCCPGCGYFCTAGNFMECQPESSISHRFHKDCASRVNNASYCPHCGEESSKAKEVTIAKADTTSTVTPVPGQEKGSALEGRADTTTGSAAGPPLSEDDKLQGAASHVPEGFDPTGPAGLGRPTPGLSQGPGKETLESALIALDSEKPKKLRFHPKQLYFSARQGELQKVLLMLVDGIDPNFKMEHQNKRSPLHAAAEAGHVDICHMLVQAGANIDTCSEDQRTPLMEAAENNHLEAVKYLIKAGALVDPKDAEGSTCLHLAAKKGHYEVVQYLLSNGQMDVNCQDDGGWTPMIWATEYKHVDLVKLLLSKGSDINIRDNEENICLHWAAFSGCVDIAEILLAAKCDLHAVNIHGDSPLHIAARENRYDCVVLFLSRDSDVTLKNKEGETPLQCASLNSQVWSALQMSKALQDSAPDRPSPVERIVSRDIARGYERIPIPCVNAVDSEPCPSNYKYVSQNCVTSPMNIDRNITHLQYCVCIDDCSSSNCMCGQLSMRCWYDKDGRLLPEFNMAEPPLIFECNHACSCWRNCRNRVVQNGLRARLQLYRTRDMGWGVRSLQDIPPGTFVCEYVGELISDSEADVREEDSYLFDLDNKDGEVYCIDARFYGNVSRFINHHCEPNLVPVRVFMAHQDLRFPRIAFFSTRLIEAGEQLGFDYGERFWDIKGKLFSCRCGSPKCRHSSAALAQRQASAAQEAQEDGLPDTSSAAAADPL

[15] = target: T4, N-lysine methyltransferase KMT5A (Homo sapiens, UniProt Q9NQR1)
T4 sequence (Q9NQR1 whole entry): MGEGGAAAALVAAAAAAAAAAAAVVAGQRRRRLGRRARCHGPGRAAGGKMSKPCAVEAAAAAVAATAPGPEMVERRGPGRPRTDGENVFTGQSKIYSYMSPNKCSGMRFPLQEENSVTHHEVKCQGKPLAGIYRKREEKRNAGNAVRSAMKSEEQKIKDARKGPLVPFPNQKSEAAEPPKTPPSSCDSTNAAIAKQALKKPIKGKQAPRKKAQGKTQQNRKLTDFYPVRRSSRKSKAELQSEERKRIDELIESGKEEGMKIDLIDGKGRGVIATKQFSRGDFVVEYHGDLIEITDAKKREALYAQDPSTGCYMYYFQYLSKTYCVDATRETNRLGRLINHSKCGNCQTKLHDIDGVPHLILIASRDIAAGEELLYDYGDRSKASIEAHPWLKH

[16] = target: T4, N-lysine methyltransferase KMT5A; remark: listed apart in the source

Sequence of Histone-lysine N-methyltransferase KMT5B (Q4FZB7 whole entry): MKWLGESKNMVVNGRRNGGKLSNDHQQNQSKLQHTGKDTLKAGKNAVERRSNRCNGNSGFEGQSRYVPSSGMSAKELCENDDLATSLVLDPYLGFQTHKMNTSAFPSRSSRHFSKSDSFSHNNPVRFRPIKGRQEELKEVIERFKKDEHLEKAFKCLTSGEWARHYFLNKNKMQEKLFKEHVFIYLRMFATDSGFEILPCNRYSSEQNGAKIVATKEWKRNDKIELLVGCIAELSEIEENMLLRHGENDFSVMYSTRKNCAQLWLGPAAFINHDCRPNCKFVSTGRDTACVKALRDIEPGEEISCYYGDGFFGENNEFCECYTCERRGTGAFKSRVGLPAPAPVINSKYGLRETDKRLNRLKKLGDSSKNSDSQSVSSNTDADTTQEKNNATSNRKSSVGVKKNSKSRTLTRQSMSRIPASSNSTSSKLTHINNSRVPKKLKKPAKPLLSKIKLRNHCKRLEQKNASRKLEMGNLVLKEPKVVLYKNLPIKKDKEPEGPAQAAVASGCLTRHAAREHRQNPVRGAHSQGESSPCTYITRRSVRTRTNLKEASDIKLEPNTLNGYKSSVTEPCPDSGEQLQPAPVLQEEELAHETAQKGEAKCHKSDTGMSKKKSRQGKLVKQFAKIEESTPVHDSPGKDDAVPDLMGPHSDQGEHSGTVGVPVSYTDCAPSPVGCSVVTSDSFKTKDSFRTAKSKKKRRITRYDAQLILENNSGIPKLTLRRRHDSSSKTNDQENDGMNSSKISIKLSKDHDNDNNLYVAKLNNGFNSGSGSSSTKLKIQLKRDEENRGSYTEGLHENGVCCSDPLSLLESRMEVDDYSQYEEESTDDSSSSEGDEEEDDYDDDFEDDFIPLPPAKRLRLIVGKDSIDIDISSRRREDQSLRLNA

IC50 [1]: > 100 µM | IC50 [2]: > 100 µM | IC50 [3]: > 100 µM | IC50 [4]: > 100 µM | IC50 [5]: > 100 µM | IC50 [6]: > 100 µM | IC50 [7]: > 100 µM | IC50 [8]: > 100 µM | IC50 [9]: > 100 µM | IC50 [10]: > 100 µM | IC50 [11]: > 100 µM | IC50 [12]: > 100 µM | IC50 [13]: > 100 µM | IC50 [14]: > 100 µM
Structure (SMILES): COc1cc2nc(N3CCCC3)nc(NCCCCCN3CCCC3)c2cc1OC

IC50 [15]: > 250 µM | IC50 [16]: Not Active
Structure (SMILES): COc1cc2nc(N3CCCC3)nc(N(C)CCCCCN3CCCC3)c2cc1OC

IC50 [15]: > 250 µM
Structure (SMILES): COc1cc2nc(NC3CCCC3)nc(NCCCCCN3CCCC3)c2cc1OC

IC50 [15]: > 250 µM
Structure (SMILES): COc1cc2nc(NC3CCCCC3)nc(NCCCCCN3CCCC3)c2cc1OC
